Experimental findings from ChEMBL document CHEMBL2176985 (J Med Chem, 2012) are described below.

The source made the active and inactive calls. The calls are words filed in the database; no cut-off is given here. A value given as a limit tells only on which side of the number the result lay.

Test [1] concerns Mus musculus. Nature of the test: Antidepressant activity in BALB/cJ mouse assessed as reduction of immobility time at 5 to 30 mg/kg, ip administered 30 mins before test measured over 6 mins trial by post hoc Fisher's LSD test. The class given is functional, organism-based.
Test [2] deals with T1, Acetylcholine receptor; alpha1/beta1/delta/gamma (Homo sapiens, UniProt P02708+P07510+P11230+Q07001). Put plainly: Antagonist activity at human alpha1beta1gammadelta nAChR expressed in human TE671/RD cells assessed as inhibition of 86Rb+ efflux preincubated for 10 mins by liquid scintillation counting. The test is classed as functional, cell-based. In outline:
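Cells loaded with ⁸⁶Rb⁺ were pre-exposed to test drug for 10 min. […] Efflux was normalized to intracellular ⁸⁶Rb⁺ available at that step. Nonspecific efflux came from 100 µM mecamylamine or buffer. Inactivation IC50 was obtained by curve fit.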

Test [3] deals with Mus musculus. Nature of the test: Antidepressant activity in BALB/cJ mouse assessed as reduction of immobility time at 5 to 30 mg/kg, ip administered 30 mins before test measured over 6 mins trial by forced swim test. The class given is functional, organism-based.
In test [4] the target is T1, Acetylcholine receptor; alpha1/beta1/delta/gamma. Put plainly: Agonist activity at human alpha1beta1gammadelta nAChR expressed in human TE671/RD cells assessed as stimulation of 86Rb+ efflux preincubated for 10 mins by liquid scintillation counting. The class given is functional, cell-based.
Test [5] addresses T2, Neuronal acetylcholine receptor; alpha4/beta2 (Homo sapiens, UniProt P17787+P43681). Nature of the test: Antagonist activity at human alpha4beta2 nAChR expressed in human SH-EP1 cells assessed as inhibition of 86Rb+ efflux preincubated for 10 mins by liquid scintillation counting. The class given is functional, cell-based. In outline:
(§1)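 Cells loaded with ⁸⁶Rb⁺ were pre-exposed to test drug for 10 min. Efflux was normalized to intracellular ⁸⁶Rb⁺ available at that step. Nonspecific efflux came from 100 µM mecamylamine or buffer. Inactivation IC50 was obtained by curve fit.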

Test [6] deals with T2, Neuronal acetylcholine receptor; alpha4/beta2. Put plainly: Agonist activity at human alpha4beta2 nAChR expressed in human SH-EP1 cells assessed as stimulation of 86Rb+ efflux preincubated for 10 mins by liquid scintillation counting. The test is classed as functional, cell-based.
Test [7] addresses Neuronal acetylcholine receptor; alpha3/beta4 (Rattus norvegicus) (UniProt P04757+P12392). Put plainly: Displacement of [3H]Epibatidine from rat alpha3beta4 nAChR at 10 uM. The class given is protein-complex assay.
Test [8] deals with T3, Neuronal acetylcholine receptor; alpha3/beta4 (Homo sapiens, UniProt P30926+P32297). Nature of the test: Agonist activity at human alpha3beta4 nAChR expressed in human SH-SY5Y cells assessed as stimulation of 86Rb+ efflux preincubated for 10 mins by liquid scintillation counting. The test is classed as functional, cell-based.
T3 sequence (P30926 whole entry): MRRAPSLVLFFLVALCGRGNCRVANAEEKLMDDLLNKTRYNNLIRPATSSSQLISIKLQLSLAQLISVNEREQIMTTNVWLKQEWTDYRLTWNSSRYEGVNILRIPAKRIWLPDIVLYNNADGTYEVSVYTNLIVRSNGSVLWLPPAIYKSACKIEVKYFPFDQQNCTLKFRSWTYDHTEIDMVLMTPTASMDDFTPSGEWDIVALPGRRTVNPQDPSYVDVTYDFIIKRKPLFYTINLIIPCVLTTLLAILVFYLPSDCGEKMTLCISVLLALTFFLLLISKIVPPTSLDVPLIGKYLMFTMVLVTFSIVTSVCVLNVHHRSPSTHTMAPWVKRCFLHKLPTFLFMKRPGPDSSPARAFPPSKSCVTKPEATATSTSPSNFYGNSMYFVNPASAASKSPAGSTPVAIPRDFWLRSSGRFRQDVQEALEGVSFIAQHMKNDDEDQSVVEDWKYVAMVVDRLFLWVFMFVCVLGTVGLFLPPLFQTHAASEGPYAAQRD
T3 sequence (P32297 whole entry): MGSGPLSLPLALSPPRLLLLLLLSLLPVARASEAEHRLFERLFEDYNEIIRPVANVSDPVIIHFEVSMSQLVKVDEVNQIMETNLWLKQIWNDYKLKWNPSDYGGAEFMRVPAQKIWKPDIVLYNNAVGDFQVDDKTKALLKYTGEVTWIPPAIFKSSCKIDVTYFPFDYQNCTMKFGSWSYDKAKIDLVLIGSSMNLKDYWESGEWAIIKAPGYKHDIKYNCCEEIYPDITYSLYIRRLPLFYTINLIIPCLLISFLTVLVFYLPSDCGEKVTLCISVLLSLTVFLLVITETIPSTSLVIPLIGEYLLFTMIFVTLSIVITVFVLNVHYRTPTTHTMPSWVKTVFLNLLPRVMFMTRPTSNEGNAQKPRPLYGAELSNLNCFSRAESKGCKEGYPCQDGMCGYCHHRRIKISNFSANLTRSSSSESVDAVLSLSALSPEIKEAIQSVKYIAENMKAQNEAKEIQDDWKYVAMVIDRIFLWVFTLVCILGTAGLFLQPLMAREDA
For test [9], the target named is Neuronal acetylcholine receptor; alpha3/beta2 (Rattus norvegicus, UniProt P04757+P12390). Nature of the test: Displacement of [3H]Epibatidine from rat alpha3beta2 nAChR. The test is classed as protein-complex assay. (In general: In a radioligand displacement assay an active substance lowers the binding of a labelled ligand.)
Test [10] deals with T4, Neuronal acetylcholine receptor; alpha4/beta2 (Rattus norvegicus, UniProt P09483+P12390). Put plainly: Displacement of [3H]Epibatidine from alpha4beta2 nAChR in rat brain. The class given is tissue-based.
In test [11] the target is Neuronal acetylcholine receptor; alpha4/beta4 (Rattus norvegicus) (UniProt P09483+P12392). Put plainly: Displacement of [3H]Epibatidine from rat alpha4beta4 nAChR at 10 uM. The test is classed as protein-complex assay.
The test system of test [12] is Neuronal acetylcholine receptor alpha2/beta4 (Rattus norvegicus). Put plainly: Displacement of [3H]Epibatidine from rat alpha2beta4 nAChR at 10 uM.
Test [13] has as its target T4, Neuronal acetylcholine receptor; alpha4/beta2. Nature of the test: Displacement of [3H]Epibatidine from rat alpha4beta2 nAChR. The test is classed as protein-complex assay.
Test [14] deals with T3, Neuronal acetylcholine receptor; alpha3/beta4. Nature of the test: Antagonist activity at human alpha3beta4 nAChR expressed in human SH-SY5Y cells assessed as inhibition of 86Rb+ efflux preincubated for 10 mins by liquid scintillation counting. The test is classed as functional, cell-based. In outline: as §1
Test [15] has as its target Neuronal acetylcholine receptor; alpha4/beta4 (Homo sapiens, UniProt P30926+P43681). Put plainly: Binding affinity to alpha4beta4 nAChR. The class given is protein-complex assay.
For test [16], the target named is T2, Neuronal acetylcholine receptor; alpha4/beta2. Put plainly: Agonist activity at human low-sensitivity alpha4beta2 nAChR expressed in human SH-EP1 cells assessed as stimulation of 86Rb+ efflux preincubated for 10 mins by liquid scintillation counting relative to control. The class given is functional, cell-based.
The target is the same in test [17]. Nature of the test: Antagonist activity at human alpha4beta2 nAChR expressed in human SH-EP1 cells assessed as inhibition of 86Rb+ efflux preincubated for 10 mins by liquid scintillation counting relative to control. The test is classed as functional, cell-based. In a few lines:
as §1

The target is the same in test [18]. Put plainly: Agonist activity at human high-sensitivity alpha4beta2 nAChR expressed in human SH-EP1 cells assessed as stimulation of 86Rb+ efflux preincubated for 10 mins by liquid scintillation counting relative to control. The test is classed as functional, cell-based.
In test [19] the test system is Mus musculus. Put plainly: Antidepressant activity in BALB/cJ mouse assessed as reduction of immobility time at 20 mg/kg, ip administered 30 mins before test measured over 6 mins trial by forced swim test. The class given is functional, organism-based. Set-up: dose 20 mg/kg.
The subject of test [20] is Mus musculus. Put plainly: Antidepressant activity in BALB/cJ mouse assessed as reduction of immobility time at 1 to 3 mg/kg, ip administered 30 mins before test measured over 6 mins trial by forced swim test. The test is classed as functional, organism-based.
Test [21] in a line: Agonist activity at ganglionic nAChR. The class given is functional.
In test [22] the target is T1, Acetylcholine receptor; alpha1/beta1/delta/gamma. Put plainly: Binding affinity to muscle type alpha1beta1gammadelta-nAChR. The test is classed as protein-complex assay, Muscle tissue.

T2 sequence (P17787 whole entry): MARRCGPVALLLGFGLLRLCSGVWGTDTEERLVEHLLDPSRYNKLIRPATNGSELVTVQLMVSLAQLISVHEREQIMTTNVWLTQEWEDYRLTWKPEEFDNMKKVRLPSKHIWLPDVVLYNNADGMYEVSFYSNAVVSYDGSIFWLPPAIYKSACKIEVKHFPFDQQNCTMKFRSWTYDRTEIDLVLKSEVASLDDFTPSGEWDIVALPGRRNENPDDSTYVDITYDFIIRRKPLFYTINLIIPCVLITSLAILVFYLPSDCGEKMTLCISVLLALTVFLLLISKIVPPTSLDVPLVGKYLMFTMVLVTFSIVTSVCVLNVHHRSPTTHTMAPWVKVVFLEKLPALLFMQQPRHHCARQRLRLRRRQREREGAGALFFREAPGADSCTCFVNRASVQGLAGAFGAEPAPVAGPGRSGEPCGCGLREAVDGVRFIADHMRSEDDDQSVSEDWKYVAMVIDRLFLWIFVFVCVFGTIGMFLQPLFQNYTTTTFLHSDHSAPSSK
T2 sequence (P43681 whole entry): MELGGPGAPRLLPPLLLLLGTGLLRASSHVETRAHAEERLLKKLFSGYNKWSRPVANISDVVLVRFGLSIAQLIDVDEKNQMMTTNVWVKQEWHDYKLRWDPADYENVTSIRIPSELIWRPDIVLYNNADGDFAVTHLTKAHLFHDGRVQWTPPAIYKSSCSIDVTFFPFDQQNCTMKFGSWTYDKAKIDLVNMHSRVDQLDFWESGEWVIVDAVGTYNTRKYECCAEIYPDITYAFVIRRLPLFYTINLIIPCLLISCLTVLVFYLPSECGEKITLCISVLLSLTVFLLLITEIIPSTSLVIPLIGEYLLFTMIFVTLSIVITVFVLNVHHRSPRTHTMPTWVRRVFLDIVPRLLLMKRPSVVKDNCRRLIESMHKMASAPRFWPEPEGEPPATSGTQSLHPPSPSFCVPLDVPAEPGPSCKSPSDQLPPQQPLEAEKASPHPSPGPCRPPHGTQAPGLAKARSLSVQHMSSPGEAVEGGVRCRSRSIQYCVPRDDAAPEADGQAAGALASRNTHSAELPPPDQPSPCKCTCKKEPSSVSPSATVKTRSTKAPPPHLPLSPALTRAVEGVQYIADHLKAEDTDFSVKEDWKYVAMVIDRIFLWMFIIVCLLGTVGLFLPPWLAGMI
T1 sequence (P02708 whole entry): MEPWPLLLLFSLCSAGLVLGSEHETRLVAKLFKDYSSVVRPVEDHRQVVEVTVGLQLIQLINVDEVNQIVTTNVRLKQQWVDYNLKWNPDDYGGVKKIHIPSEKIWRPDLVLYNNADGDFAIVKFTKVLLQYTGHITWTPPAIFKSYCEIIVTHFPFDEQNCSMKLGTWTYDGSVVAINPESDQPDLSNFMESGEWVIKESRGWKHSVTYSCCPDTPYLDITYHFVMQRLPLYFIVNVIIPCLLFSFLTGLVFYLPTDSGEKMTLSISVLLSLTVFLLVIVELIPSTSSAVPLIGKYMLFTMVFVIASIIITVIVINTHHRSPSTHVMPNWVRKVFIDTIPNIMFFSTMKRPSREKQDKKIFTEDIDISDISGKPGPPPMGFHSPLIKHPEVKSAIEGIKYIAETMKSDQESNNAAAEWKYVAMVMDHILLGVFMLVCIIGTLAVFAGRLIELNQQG
T1 sequence (P07510 whole entry): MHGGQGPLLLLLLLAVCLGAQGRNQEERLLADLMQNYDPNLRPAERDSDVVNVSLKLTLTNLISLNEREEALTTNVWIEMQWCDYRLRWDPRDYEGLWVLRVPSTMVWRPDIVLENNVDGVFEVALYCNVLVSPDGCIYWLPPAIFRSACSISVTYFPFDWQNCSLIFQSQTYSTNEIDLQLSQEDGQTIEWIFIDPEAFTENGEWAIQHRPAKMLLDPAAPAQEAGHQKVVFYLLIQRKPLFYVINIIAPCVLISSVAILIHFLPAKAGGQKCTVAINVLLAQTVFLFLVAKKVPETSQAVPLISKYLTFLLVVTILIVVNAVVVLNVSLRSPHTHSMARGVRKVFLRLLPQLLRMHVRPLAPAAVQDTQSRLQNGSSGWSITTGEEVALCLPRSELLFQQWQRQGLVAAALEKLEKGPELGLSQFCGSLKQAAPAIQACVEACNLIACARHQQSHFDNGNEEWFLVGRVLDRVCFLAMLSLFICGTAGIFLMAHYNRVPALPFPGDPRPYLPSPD
T1 sequence (P11230 whole entry): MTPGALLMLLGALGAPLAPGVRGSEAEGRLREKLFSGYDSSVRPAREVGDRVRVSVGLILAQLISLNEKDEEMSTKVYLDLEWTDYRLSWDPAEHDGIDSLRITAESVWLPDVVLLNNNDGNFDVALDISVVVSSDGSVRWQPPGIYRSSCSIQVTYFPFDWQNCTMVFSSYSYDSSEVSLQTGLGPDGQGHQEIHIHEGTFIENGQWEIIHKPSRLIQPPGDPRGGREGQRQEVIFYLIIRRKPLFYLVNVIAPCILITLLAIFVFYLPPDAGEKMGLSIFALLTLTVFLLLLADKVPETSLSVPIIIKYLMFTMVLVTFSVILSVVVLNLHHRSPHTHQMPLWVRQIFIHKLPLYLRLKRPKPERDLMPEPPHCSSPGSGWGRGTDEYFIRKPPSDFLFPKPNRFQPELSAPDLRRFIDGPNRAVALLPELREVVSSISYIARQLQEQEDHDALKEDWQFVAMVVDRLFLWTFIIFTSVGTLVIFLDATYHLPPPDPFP
T1 sequence (Q07001 whole entry): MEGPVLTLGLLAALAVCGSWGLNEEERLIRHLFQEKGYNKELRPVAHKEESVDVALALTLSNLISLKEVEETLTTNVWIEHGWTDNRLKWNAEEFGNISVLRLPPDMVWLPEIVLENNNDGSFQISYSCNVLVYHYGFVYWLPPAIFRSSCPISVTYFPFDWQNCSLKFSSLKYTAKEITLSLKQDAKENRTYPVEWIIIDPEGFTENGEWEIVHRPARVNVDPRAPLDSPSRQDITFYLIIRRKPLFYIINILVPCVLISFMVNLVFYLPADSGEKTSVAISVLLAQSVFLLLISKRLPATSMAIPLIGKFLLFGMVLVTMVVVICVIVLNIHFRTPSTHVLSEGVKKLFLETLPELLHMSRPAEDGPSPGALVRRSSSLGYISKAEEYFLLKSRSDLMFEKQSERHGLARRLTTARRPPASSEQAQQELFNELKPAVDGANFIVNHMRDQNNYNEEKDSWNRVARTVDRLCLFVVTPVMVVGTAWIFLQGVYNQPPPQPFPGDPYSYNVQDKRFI
Neuronal acetylcholine receptor; alpha4/beta4, sequence (P30926 whole entry): as the sequence (P30926 whole entry) above
Neuronal acetylcholine receptor; alpha4/beta4, sequence (P43681 whole entry): as the sequence (P43681 whole entry) above

`FC(F)CCc1cc(-c2cncc(OC[C@@H]3CCN3)c2)on1`: the outcome in the test with Mus musculus [1] and with Mus musculus [3] was Active. The half-inhibitory concentration (IC50) in [2] was more than 1000 nM. For the same molecule, in test [4], the EC50 is more than 1000 nM.

Regarding `c1ncc(-c2cc(CCN3CCOCC3)no2)cc1OC[C@@H]1CCCN1`, the half-inhibitory concentration (IC50) in test [5] is more than 100 nM; in [2] it was more than 1000 nM; in test [14], more than 1000 nM. Also, the EC50 in test [6] (read-out: pEC50 (converted)) was more than 100 nM; in test [6] (sh-ep1, read-out: EC50) it was more than 100 nM; in test [8], more than 1000 nM; in [4], more than 1000 nM. For the same molecule, the inhibition in test [7], in test [11] and in [12] was less than 50% in each case. Also, the inhibition constant Ki in [9] worked out at 575 nM; in [10], 132 nM; in [13], 32 nM.

As for `FCCCc1cc(-c2cncc(OC[C@@H]3CCN3)c2)on1`, the result with Mus musculus [1] and in the test with Mus musculus [3] was Active. In [2], the IC50 is more than 1000 nM. Besides, in test [4], the EC50 is more than 1000 nM.

On to `OCCc1cc(-c2cncc(OC[C@@H]3CCCN3)c2)on1`, for which the IC50 in test [2] was more than 1000 nM. The EC50 in test [4] is more than 1000 nM.

For `CCNC(=O)OCCc1cc(-c2cncc(OC[C@@H]3CCN3)c2)on1`, the IC50 in test [2] was more than 1000 nM. Further, the EC50 in [4] is more than 1000 nM.

Consider `CN1CCC[C@H]1c1cccnc1` [NICOTINE], for which the EC50 in test [4] was more than 1000 nM.

Regarding `CCNC(=O)OCCc1cc(-c2cncc(OC[C@@H]3CCCN3)c2)on1`, the concentration for half-maximal inhibition (IC50) in test [2] is more than 1000 nM. In addition, in [4], the EC50 is more than 1000 nM.

As for `OCCc1cc(-c2cncc(OC[C@H]3NC[C@@H]4C[C@@H]43)c2)on1`, the IC50 in test [2] was more than 1000 nM. Also, the EC50 in test [4] is more than 1000 nM.

For the molecule `FC(F)(F)CCc1cc(-c2cncc(OC[C@@H]3CCN3)c2)on1`, in test [2], the half-inhibitory concentration (IC50) is more than 1000 nM. For the same molecule, the EC50 in test [4] was more than 1000 nM.

For the molecule `c1cnc2cc3c(cc2n1)[C@@H]1CNC[C@H]3C1` [VARENICLINE], in test [15], the Ki was found to be 110 nM. In addition, the Efficacy in test [16] was 34%; in test [18], 106%. Moreover, in test [17], the Imax is 83%. The EC50 in test [4] was more than 1000 nM.

`O=C(Nc1ccccc1)OCCc1cc(-c2cncc(OC[C@@H]3CCCN3)c2)on1`: the half-maximal inhibitory concentration (IC50) in test [2] is more than 1000 nM. The EC50 in test [4] is more than 1000 nM.

With `c1ncc(-c2cc(CCN3CCOCC3)no2)cc1OC[C@@H]1CCN1`, the values for the half-maximal inhibitory concentration (IC50) in test [5], in test [2] and in [14] were more than 100 nM, more than 1000 nM and more than 1000 nM, respectively. The EC50 in [6] (read-out: pEC50 (converted)) is more than 100 nM; in [6] (sh-ep1, read-out: EC50) it was more than 100 nM; in [8], more than 1000 nM; in test [4], more than 1000 nM. The inhibition in test [7], in test [11] and in test [12] was less than 50% in each case. The inhibition constant (Ki) in [9] amounted to 117 nM; in test [10], 26.3 nM; in test [13] it was 11 nM.

For `O=C(Nc1ccccc1)OCCc1cc(-c2cncc(OC[C@@H]3CCN3)c2)on1`, in test [2], the IC50 is more than 1000 nM. For the same molecule, the EC50 in [4] is more than 1000 nM.

Consider `CN[C@H]1CC[C@@H](c2ccc(Cl)c(Cl)c2)c2ccccc21`, for which, in the test on Mus musculus [19], the result was Active.

As for `CCc1cc(-c2cncc(OC[C@@H]3CCN3)c2)on1`, the outcome in the test on Mus musculus [1], with Mus musculus [3] and in the test on Mus musculus [20] was Active. Also, in test [2], the half-inhibitory concentration (IC50) was more than 1000 nM. Moreover, the EC50 in test [4] is more than 1000 nM.

Regarding `CCc1cc(-c2cncc(OC[C@H]3NC[C@@H]4C[C@@H]43)c2)on1`, the IC50 in test [2] is more than 1000 nM. In [4], the EC50 was more than 1000 nM.

Take `COCCc1cc(-c2cncc(OC[C@@H]3CCN3)c2)on1`: the IC50 in test [2] was more than 1000 nM. Also, the EC50 in test [4] was more than 1000 nM.

As for `CN1CCC[C@H]1COc1cncc(-c2cc(CCO)no2)c1`, in test [2], the half-inhibitory concentration (IC50) was more than 1000 nM. Besides, the EC50 in test [4] is more than 1000 nM.

Consider `OCCCc1cc(-c2cncc(OC[C@@H]3CCCN3)c2)on1`, for which, in test [2], the IC50 was more than 1000 nM. Also, the EC50 in [4] was more than 1000 nM.

In test [21], `c1cncc(OC[C@@H]2CCN2)c1` yielded an EC50 of 800 nM. In [22], this molecule yielded a Ki of 314 nM.

Take `OCCc1cc(-c2cncc(OC[C@@H]3CCN3)c2)on1`: the IC50 in test [2] is more than 1000 nM. Besides, the EC50 in [4] is more than 1000 nM.

Usually IC50 stands for the concentration that inhibits the measured activity by half. The term inhibition denotes how much of the control response was suppressed. A higher inhibition goes with a strong effect. Usually Ki stands for the dissociation constant of the complex between target and ligand, obtained from inhibition or displacement. Higher therefore signals lower affinity.
